The target of one series is Cytochrome P450 2C9 (Homo sapiens, UniProt P11712). Put plainly: Inhibition of CYP2C9 at up to 50 uM. Type of series: ADME.
A further series addresses T1, Cytochrome P450 1A2 (Homo sapiens, UniProt P05177).
T1 sequence (P05177 whole entry): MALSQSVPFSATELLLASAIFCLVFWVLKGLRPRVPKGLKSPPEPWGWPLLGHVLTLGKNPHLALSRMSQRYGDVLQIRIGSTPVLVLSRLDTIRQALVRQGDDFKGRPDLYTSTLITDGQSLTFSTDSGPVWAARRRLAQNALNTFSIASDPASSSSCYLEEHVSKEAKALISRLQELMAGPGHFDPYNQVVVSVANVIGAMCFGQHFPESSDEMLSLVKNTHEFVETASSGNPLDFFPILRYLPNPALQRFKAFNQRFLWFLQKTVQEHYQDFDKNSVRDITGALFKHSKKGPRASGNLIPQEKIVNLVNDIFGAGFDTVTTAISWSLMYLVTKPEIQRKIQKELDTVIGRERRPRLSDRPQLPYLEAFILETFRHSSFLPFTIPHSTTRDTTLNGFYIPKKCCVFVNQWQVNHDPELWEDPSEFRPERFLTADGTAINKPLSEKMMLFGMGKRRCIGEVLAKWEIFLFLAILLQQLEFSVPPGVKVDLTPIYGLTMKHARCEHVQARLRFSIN
Nature of the series: Inhibition of CYP1A2 at up to 50 uM. The series is classed as ADME.

In a further series the target is T2, Interstitial collagenase (Homo sapiens, UniProt P03956).
T2 sequence (P03956 whole entry): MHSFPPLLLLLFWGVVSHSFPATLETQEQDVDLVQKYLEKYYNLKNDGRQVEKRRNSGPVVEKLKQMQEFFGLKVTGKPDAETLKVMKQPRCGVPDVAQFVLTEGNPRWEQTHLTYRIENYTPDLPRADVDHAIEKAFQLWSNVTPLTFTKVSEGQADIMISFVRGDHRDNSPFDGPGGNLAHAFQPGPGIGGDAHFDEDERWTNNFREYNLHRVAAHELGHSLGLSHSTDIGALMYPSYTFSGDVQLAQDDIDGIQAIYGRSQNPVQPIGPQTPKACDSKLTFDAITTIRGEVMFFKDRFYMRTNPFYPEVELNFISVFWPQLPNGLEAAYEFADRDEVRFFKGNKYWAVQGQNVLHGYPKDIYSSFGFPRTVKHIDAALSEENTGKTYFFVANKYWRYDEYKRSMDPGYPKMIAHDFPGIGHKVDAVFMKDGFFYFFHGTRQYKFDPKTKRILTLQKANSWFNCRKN
Nature of the series: Inhibition of human recombinant MMP1 after 60 mins by fluorescence plate reader. Summed up: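 Recombinant human enzyme at 20 ng/mL with 10 μM MOCAc-Lys-Pro-Leu-Gly-Leu-A2pr(Dnp)-Ala-Arg-NH₂, in 100 mM Tris-HCl pH 7.5, 150 mM NaCl, 10 mM CaCl₂, 0.05% Brij-35. Enzyme pretreated with inhibitor for 15 min at 25 °C, then substrate added. Fluorescence (ex 325, em 405 nm) read at 60 min. IC50 taken from three points in the linear range; mean of ≥2 determinations.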

The target of series [1] is T3, A disintegrin and metalloproteinase with thrombospondin motifs 5 (Homo sapiens, UniProt Q9UNA0).
T3 sequence (Q9UNA0 whole entry): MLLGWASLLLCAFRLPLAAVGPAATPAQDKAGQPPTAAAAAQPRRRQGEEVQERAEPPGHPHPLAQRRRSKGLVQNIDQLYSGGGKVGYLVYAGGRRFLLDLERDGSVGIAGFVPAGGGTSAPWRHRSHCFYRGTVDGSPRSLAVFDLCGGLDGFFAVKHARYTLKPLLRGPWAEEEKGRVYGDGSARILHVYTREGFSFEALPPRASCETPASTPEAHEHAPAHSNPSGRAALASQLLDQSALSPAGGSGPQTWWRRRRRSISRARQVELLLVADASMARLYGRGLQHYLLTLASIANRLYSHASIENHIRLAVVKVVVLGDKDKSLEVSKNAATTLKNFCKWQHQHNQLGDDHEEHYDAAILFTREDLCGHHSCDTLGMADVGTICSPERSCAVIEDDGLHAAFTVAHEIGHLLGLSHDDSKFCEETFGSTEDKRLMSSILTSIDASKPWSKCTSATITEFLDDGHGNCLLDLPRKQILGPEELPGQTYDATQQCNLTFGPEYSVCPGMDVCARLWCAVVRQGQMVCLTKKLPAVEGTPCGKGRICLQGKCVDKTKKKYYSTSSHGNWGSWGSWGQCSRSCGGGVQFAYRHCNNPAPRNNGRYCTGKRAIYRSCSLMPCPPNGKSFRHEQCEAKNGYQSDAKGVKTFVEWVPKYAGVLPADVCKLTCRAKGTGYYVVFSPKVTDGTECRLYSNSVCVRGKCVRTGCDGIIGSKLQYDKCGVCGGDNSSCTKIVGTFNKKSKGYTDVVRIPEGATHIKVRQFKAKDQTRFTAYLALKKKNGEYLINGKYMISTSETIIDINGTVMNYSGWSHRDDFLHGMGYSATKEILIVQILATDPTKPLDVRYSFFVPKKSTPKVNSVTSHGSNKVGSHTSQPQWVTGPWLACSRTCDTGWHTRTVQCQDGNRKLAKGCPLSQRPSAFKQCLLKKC
Nature of the series: Inhibition of human recombinant aggrecanase 2 after 150 mins by fluorescence plate reader.

Series [2] has as its target Matrix metalloproteinase-9 (Homo sapiens, UniProt P14780). Put plainly: Inhibition of human recombinant MMP9 after 60 mins by fluorescence plate reader. Summed up:
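rh-MMP-9 at 4 ng/mL with 10 μM MOCAc-Pro-Leu-Gly-Leu-A2pr(Dnp)-Ala-Arg-NH₂, in 100 mM Tris-HCl pH 7.5, 150 mM NaCl, 10 mM CaCl₂, 0.05% Brij-35. Enzyme and inhibitor preincubated for 15 min at 25 °C before substrate. Fluorescence (ex 325/em 405 nm) read at 60 min. IC50 from three linear-range points; ≥2 runs averaged.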

Series [3] can be described thus: Volume of distribution at steady state in Sprague-Dawley rat at 1 mg/kg, iv. The series is classed as ADME, organism-based. Also noted: dose 1 mg/kg, route intravenous. Particulars: in vivo, read-out: Vdss; call rule not given here. Summed up:
(§1)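 Intravenous dose of 1 mg/kg. Blood sampled at 0.50, 1, 2, 4, 8 and 24 h. Plasma obtained by centrifugation at 10 000 rpm for 5 min and kept at −20 °C until analysis.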

A further series addresses Collagenase 3 (Homo sapiens, UniProt P45452). Nature of the series: Inhibition of human recombinant MMP13 after 60 mins by fluorescence plate reader. Summed up:
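rh-MMP-13 at 40 ng/mL with 5 μM 7-MCA-Pro-CHA-Gly-NVal-His-Ala-DPA, in Tris-HCl pH 7.5/NaCl/CaCl₂/0.05% Brij-35. Pretreatment with inhibitor for 15 min at 25 °C, then substrate started the reaction. Fluorescence (ex 325/em 405 nm) read at 60 min. IC50 from three central linear points, averaged over ≥2 determinations.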

The nature of series [4]: Cmax in Sprague-Dawley rat at 10 mg/kg, po. The series is classed as ADME, organism-based. Set-up: dose 10 mg/kg, route oral. Conditions: in vivo.
The nature of series [5]: Clearance in Sprague-Dawley rat at 1 mg/kg, iv. Type of series: ADME, organism-based. Set-up: dose 1 mg/kg, route intravenous. Particulars: in vivo. Summed up: as §1

Each structure is given as a SMILES string.

Cytochrome P450 2C9, sequence (P11712 whole entry): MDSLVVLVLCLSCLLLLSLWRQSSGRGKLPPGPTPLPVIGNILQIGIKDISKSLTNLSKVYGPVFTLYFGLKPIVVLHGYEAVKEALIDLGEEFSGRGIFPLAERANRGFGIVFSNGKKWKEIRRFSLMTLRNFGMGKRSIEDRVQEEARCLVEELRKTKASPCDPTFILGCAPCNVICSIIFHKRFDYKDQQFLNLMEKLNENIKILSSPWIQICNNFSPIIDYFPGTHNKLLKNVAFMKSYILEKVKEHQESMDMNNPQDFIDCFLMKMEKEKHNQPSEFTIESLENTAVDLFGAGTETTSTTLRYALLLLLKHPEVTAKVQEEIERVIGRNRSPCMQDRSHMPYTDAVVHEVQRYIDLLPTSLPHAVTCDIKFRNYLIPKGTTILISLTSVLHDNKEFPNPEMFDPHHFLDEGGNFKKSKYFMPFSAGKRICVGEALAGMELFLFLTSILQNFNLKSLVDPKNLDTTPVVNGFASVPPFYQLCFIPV
Matrix metalloproteinase-9, sequence (P14780 whole entry): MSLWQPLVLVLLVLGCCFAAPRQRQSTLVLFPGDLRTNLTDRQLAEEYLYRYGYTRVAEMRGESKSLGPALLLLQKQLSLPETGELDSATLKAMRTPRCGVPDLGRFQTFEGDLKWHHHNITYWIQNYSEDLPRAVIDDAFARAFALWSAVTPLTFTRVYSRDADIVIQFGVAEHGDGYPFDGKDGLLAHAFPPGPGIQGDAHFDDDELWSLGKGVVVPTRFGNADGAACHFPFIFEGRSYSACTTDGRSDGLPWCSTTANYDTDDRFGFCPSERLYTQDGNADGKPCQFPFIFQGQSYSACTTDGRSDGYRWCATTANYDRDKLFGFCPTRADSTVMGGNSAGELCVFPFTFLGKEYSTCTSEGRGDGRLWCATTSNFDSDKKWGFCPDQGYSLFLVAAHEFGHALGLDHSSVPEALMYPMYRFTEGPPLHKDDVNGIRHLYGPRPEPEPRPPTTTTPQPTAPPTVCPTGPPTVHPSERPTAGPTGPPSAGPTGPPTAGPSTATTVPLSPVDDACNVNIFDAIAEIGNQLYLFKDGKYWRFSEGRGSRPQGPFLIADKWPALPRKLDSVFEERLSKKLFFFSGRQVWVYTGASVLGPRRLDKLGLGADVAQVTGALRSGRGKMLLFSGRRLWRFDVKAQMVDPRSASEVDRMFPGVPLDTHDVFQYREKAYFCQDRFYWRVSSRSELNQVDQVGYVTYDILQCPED

Take `C[C@@H]1[C@](C)(c2ccccc2)[C@]1(NS(=O)(=O)N1CCc2c(nc3cc(F)ccn23)C1)C(=O)O`: the “inhibition (INH)” value at Cytochrome P450 2C9 and at Cytochrome P450 1A2 was “Not Active” each time. For the same molecule, the IC50 is more than 10 µM on Interstitial collagenase, 0.0084 µM in [1], more than 10 µM in [2] and more than 10 µM on Collagenase 3. For the same molecule, the Vd in series [3] came to 0.25 L/kg. In addition, the concentration in series [4] peaked (Cmax) at 54.1 µM. This molecule also showed a clearance in series [5] of 1 mL/min/kg.

The IC50 is the concentration at which inhibition is half-maximal. The term Cmax denotes the maximum level reached in the sampled fluid or tissue. The clearance is the volume of plasma or blood freed of the substance per unit of time.

Source of the values: ChEMBL document CHEMBL1765003, “Discovery of (1S,2R,3R)-2,3-dimethyl-2-phenyl-1-sulfamidocyclopropanecarboxylates: novel and highly selective aggrecanase inhibitors” (J Med Chem, 2011).
